The source made the active and inactive calls.
Key:
[1] = system: Mus musculus; test: Analgesic activity in Swiss mouse assessed as maximum possible tail flick latency at 1.25 mg/kg, sc; type: functional; settings: route subcutaneous
Procedure, shortened: (§1)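 Male Swiss mice, 12 per group, were given compound subcutaneously at doses between 1.25 and 30 mg/kg. Analgesia was measured by tail-flick with an 8 s cut-off to avoid tissue damage. Readings were taken several times from 20 to 120 min after dosing. Inhibition was expressed as percent maximum possible effect (%MPE) by the D'Amour–Smith method.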

[2] = system: Mus musculus; test: Analgesic activity in Swiss mouse assessed as maximum possible tail flick latency at 1.25 mg/kg, sc upto 120 mins; type: functional, organism-based; set-up: dose 1.25 mg/kg; procedure, shortened: as §1
[3] = system: Mus musculus; test: Analgesic activity in Swiss mouse assessed as maximum possible tail flick latency at 10 mg/kg, po; type: functional
Procedure, shortened: (§2)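 Compound was given […] to male Swiss mice, 12 per group. Analgesia was measured by tail-flick with an 8 s cut-off. Responsiveness was read several times from 20 to 120 min after dosing. Tail-flick inhibition was expressed as percent maximum possible effect (%MPE) by the D'Amour–Smith method.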

[4] = system: Mus musculus; test: Analgesic activity in po dosed Swiss mouse assessed as thermal-stimulus induced tail flick latency; type: functional; procedure, shortened: as §2
[5] = system: Mus musculus; test: Analgesic activity in sc dosed Swiss mouse assessed as assessed as thermal-stimulus induced tail flick latency after 30 mins; settings: 0.5 h
[6] = system: Mus musculus; test: Analgesic activity in sc dosed Swiss mouse assessed as assessed as thermal-stimulus induced tail flick latency after 60 mins; type: functional; settings: 1 h

CN1CC[C@]23c4c5ccc(O)c4O[C@H]2[C@@H](O[C@@H]2O[C@H](c4nc6n(n4)CCC(O)N6)[C@@H](O)[C@H](O)[C@H]2O)C=C[C@H]3[C@H]1C5.O=C(O)C(F)(F)F (stereo not given in full)
MPE [1]: 80% | Activity [2]: Active

Cc1nnc([C@H]2O[C@@H](O[C@H]3C=C[C@H]4[C@H]5Cc6ccc(O)c7c6[C@@]4(CCN5C)[C@H]3O7)[C@H](O)[C@@H](O)[C@@H]2O)o1.O=C(O)C(F)(F)F
MPE [1]: 80% | Activity [2]: Active

CN1CC[C@]23c4c5ccc(O)c4O[C@H]2[C@@H](O[C@@H]2O[C@H](c4nnn[nH]4)[C@@H](O)[C@H](O)[C@H]2O)C=C[C@H]3[C@H]1C5.O=C(O)C(F)(F)F
MPE [1]: 80% | Activity [2]: Active | MPE [3]: 78% | ED50 [4]: 2.5 mg/kg

CN1CC[C@]23c4c5ccc(O)c4O[C@H]2[C@@H](O)C=C[C@H]3[C@H]1C5 [MORPHINE]
ED50 [5]: 4.4 mg/kg

CN1CC[C@]23c4c5ccc(O)c4O[C@H]2[C@@H](O[C@@H]2O[C@H](C(=O)O)[C@@H](O)[C@H](O)[C@H]2O)C=C[C@H]3[C@H]1C5 [MORPHINE GLUCURONIDE]
ED50 [6]: 2.7 mg/kg
